# System: U2OS
# Assay: Multiplex assay against U2OS
# Format: toxicity, cell-based
# Settings: human
# Method in brief: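 Live cells were stained at seeding with Hoechst33342, BioTracker Green Microtubule Cytoskeleton Dye, MitoTracker Red and Annexin V Alexa Fluor 680. Following compound addition, they were imaged on a CQ1 microscope at 37°C and 5% CO2 and gated by CellPathfinder machine learning into Hoechst high-intensity objects or normal cells, with normal cells split into healthy, pyknosed or fragmented nuclei and pyknosed cells into mitotic or apoptotic. Tubulin, mitochondrial-mass and membrane-permeability phenotypes are per cents of healthy-nucleus cells.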
# [1] = 12 h, 1 µM, compound concentration 1 uM, replicate 1
# [2] = 12 h, 1 µM, compound concentration 1 uM, replicate 2
# [3] = 12 h, 10 µM, compound concentration 10 uM, replicate 1
# [4] = 12 h, 10 µM, compound concentration 10 uM, replicate 2
# [5] = 24 h, 1 µM, compound concentration 1 uM, replicate 1
# [6] = 24 h, 1 µM, compound concentration 1 uM, replicate 2
# [7] = 24 h, 10 µM, compound concentration 10 uM, replicate 1
smiles,measurement,setting,value
N#CCNC(=O)c1ccc(-c2ccnc(Nc3ccc(N4CCOCC4)cc3)n2)cc1 [MOMELOTINIB],Population Apoptotic (%),[1],70%
same,Population Fragmented Nuclei (%),[1],12%
same,Population Healthy Nuclei (%),[1],77%
same,Population Hoechst High Intensity Objects (%),[1],5%
same,Population Membrane Permeable-Phenotype (%),[1],9%
same,Population Mitochondria Different-Phenotype (%),[1],6%
same,Population Mitotic Cells (%),[1],29%
same,Population Normal (%),[1],94%
same,Population Pyknosed Nuclei (%),[1],10%
same,Population Tubulin-Different-Phenotype (%),[1],18%
same,Total Cell Count,[1],3583
same,Population Apoptotic (%),[2],60%
same,Population Fragmented Nuclei (%),[2],1%
same,Population Healthy Nuclei (%),[2],88%
same,Population Hoechst High Intensity Objects (%),[2],8%
same,Population Membrane Permeable-Phenotype (%),[2],2%
same,Population Mitochondria Different-Phenotype (%),[2],13%
same,Population Mitotic Cells (%),[2],40%
same,Population Normal (%),[2],91%
same,Population Pyknosed Nuclei (%),[2],9%
same,Population Tubulin-Different-Phenotype (%),[2],11%
same,Total Cell Count,[2],3119
same,Population Apoptotic (%),[3],44%
same,Population Fragmented Nuclei (%),[3],18%
same,Population Healthy Nuclei (%),[3],57%
same,Population Hoechst High Intensity Objects (%),[3],6%
same,Population Membrane Permeable-Phenotype (%),[3],10%
same,Population Mitochondria Different-Phenotype (%),[3],20%
same,Population Mitotic Cells (%),[3],55%
same,Population Normal (%),[3],93%
same,Population Pyknosed Nuclei (%),[3],23%
same,Population Tubulin-Different-Phenotype (%),[3],20%
same,Total Cell Count,[3],180
same,Population Apoptotic (%),[4],13%
same,Population Fragmented Nuclei (%),[4],27%
same,Population Healthy Nuclei (%),[4],47%
same,Population Hoechst High Intensity Objects (%),[4],10%
same,Population Membrane Permeable-Phenotype (%),[4],0%
same,Population Mitochondria Different-Phenotype (%),[4],6%
same,Population Mitotic Cells (%),[4],86%
same,Population Normal (%),[4],89%
same,Population Pyknosed Nuclei (%),[4],24%
same,Population Tubulin-Different-Phenotype (%),[4],6%
same,Total Cell Count,[4],56
same,Population Apoptotic (%),[5],42%
same,Population Fragmented Nuclei (%),[5],14%
same,Population Healthy Nuclei (%),[5],78%
same,Population Hoechst High Intensity Objects (%),[5],3%
same,Population Membrane Permeable-Phenotype (%),[5],10%
same,Population Mitochondria Different-Phenotype (%),[5],9%
same,Population Mitotic Cells (%),[5],57%
same,Population Normal (%),[5],96%
same,Population Pyknosed Nuclei (%),[5],7%
same,Population Tubulin-Different-Phenotype (%),[5],17%
same,Total Cell Count,[5],3609
same,Population Apoptotic (%),[6],66%
same,Population Fragmented Nuclei (%),[6],7%
same,Population Healthy Nuclei (%),[6],86%
same,Population Hoechst High Intensity Objects (%),[6],10%
same,Population Membrane Permeable-Phenotype (%),[6],6%
same,Population Mitochondria Different-Phenotype (%),[6],15%
same,Population Mitotic Cells (%),[6],33%
same,Population Normal (%),[6],89%
same,Population Pyknosed Nuclei (%),[6],5%
same,Population Tubulin-Different-Phenotype (%),[6],8%
same,Total Cell Count,[6],3108
same,Population Apoptotic (%),[7],61%
same,Population Fragmented Nuclei (%),[7],20%
same,Population Healthy Nuclei (%),[7],46%
same,Population Hoechst High Intensity Objects (%),[7],8%
same,Population Membrane Permeable-Phenotype (%),[7],13%
